# A selection: hits, their analogues and other compounds. The true share with any hit is near 3.4%.
# CHRM1 agonist: activates human CHRM1 receptor; P11229; actives 0.33% (n = 360,000); activation, % at 3 µM; CHO-K1 hM1, Fluo-8 calcium fluorescence, agonist mode; 0% DMSO, 100% acetylcholine EC100;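 active means activation above the run's mean compound activation plus 3 SD, cut at about 16% in these data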;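 further: peak over basal fluorescence ratio within a 140 s kinetic read after compound addition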
# Target sequence (P11229 whole entry, looked up): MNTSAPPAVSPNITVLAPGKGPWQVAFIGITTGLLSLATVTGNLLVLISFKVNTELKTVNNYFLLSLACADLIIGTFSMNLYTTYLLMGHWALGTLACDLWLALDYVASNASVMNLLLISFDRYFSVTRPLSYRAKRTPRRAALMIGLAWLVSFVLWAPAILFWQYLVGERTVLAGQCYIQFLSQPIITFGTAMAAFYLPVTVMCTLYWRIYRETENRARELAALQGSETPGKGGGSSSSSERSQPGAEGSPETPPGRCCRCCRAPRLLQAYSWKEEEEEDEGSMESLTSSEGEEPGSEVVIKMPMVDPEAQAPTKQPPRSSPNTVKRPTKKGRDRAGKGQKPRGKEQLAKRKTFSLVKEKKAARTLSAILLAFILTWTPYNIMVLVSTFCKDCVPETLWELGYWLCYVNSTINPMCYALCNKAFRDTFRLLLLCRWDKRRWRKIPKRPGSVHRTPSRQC
# TAAR1 ag: agonists of human TAAR1; Q96RJ0; CHO RD-HGA16 TAAR1, Fluo-8 calcium fluorescence; vehicle wells 0%, saturating PEA agonist 100%; activation, % at 3 µM; actives 0.99% (n = 360,000); AID 624467;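 active means activation above the mean activation of all test compounds in the run plus 3 SD, cut at about 38% in these data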
#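 Signal – calcium-sensitive Fluo-8 signal, excitation 470-495, emission 515-575 nm · System – RD-HGA16 (CHO) cells co-expressing Gα16 and hTAAR1 · Incubation – 17-24 h seeding, 75 min 37 °C dye, 30 min RT · Compound dosing – 3 µM single concentration · Repeats – no replicates (n 1)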
# TAAR1 antagonist: human TAAR1 antagonism. actives 1.5% (n = 360,000). Q96RJ0. CHO RD-HGA16 TAAR1, Fluo-8 calcium fluorescence, antagonist. inhibition, % at 3 µM;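 active means inhibition above a per-plate cutoff, the mean inhibition of test compounds on that plate plus 3 SD, cut at about 49% in these data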
#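 Material: CHO RD-HGA16 cells bearing hTAAR1; compound dosing: one-point dosing, 3 µM nominal final; schedule: dye loading 75 min at 37 °C, then 30 min room temperature; measured by: calcium fluorescence with Fluo-8; control set: vehicle and agonist controls; replication: n of 1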
# M1 PAM: human CHRM1 positive allosteric modulation. P11229. actives 0.088% (n = 360,000). CHO-K1 hM1, Fluo-8 calcium fluorescence, ACh EC20; 0% = ACh EC20, 100% = maximal ACh. AID 588819. activation, % at 3 µM; in the data active means activation above about 19%, passing the limit was not always enough
# M1 antag: blocks human M1 muscarinic receptor. P11229. CHO-K1 hM1, Fluo-8 calcium fluorescence, ACh EC80 antagonist. inhibition, % at 3 µM. actives 1.3% (n = 360,000). AID 588852;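 active means percent inhibition above its own plate's cutoff, namely the mean of that plate's compound wells plus 3 SD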;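 further: peak over basal fluorescence ratio during 140 s after agonist addition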
# A number is an active result; n = inactive; x = no result shown; + = active, no number; ! = repeats disagree.
SMILES,CHRM1 agonist,TAAR1 ag,TAAR1 antagonist,M1 PAM,M1 antag
Cc1nn(Cc2ccccc2)c(Cl)c1/C=C/C(=O)OC(C)C(=O)N1CCCC1 (stereo unspecified),n,n,n,n,36.6
C[C@H](NC(=O)c1ccccc1)C(=O)N1CCC2(CC1)NCCc1[nH]cnc12,n,n,n,n,n
CCOC(=O)Cc1csc(NC(=O)/C=C/c2ccc(Br)o2)n1,n,n,48.6,n,n
COc1ccc(CCNC(=O)c2cc(-c3ccncc3)nc3c(Cl)cccc23)cc1OC,n,n,n,n,38
O=S(=O)(c1ccccc1F)N1CCN(c2nc(-c3cccnc3)nc3ccccc23)CC1,n,n,56.7,n,n
O=C(NCc1ccco1)c1ccccc1,n,n,n,n,n
COc1cc(OC)nc(Nc2nc(C(N)Cc3ccccc3)cs2)n1 (stereo unspecified),n,n,n,n,n
Cc1ccc(NC(=O)COc2ccc(C(=O)c3ccccc3)cc2)c(O)c1,n,n,n,n,n
Cc1cc2c(nc1C)CCCN2Cc1ccc(Br)cc1,x,n,n,x,x
CC(C)NCC#CCOc1ccc(Cl)cc1,n,n,n,n,n
CCN(CC)CCOC(=O)C1(c2ccc(OC)c(OC)c2)CCCC1,n,x,x,n,77
CCC(C)CN1C(=O)CSCC1(C)C(=O)Nc1ccc2c(c1)OCCO2 (stereo unspecified),x,n,n,x,x
Fc1ccc2[nH]c3c(Cl)ncnc3c2c1,n,n,n,n,n
O=c1ccc2c(-c3ccccc3)c3ccc(O)cc3oc-2c1,+,673,105,n,104
Cn1c(CCN2CCN(c3ccccn3)CC2)nc2cc(NS(=O)(=O)c3ccccc3)ccc21,n,n,n,n,69
COc1ccc(-c2cc(C3CCN(Cc4cccc(C(F)(F)F)c4)CC3)[nH]n2)cc1,n,n,n,n,n
CC(/C=N/n1c(-c2n[nH]c3c2CCC3)n[nH]c1=S)=C\c1ccco1,n,n,n,n,67
COc1cc(/C=C2\S/C(=N/S(=O)(=O)Cc3ccccc3)NC2=O)c([N+](=O)[O-])cc1OC,n,n,n,n,n
Cc1[nH]c2ccccc2c1/C=C/c1nc2ccccc2c(=O)n1CCO,n,n,51,n,n
C[C@H](CO)N1C[C@H](C)[C@@H](CN(C)S(C)(=O)=O)Oc2c(NC(=O)Nc3ccc(C(F)(F)F)cc3)cccc2C1=O,n,n,n,n,n
CCN(CC)CC(=O)NCC1(c2ccccc2)CCCC1,n,n,n,n,65.8
CCn1c(SCC(=O)Nc2ccc3[nH]c(=O)[nH]c3c2)nc2ccccc21,n,n,n,n,49.5
CCOc1ccc(S(=O)(=O)N=C(c2ccccc2)N2CCOCC2)cc1,n,n,n,n,n
CC(=O)c1ccc(N2CCN(CC(O)COC(c3ccccc3)c3ccccc3C)CC2)cc1 (stereo unspecified),n,n,n,n,101
CC(=O)OC(C[N+]1(C)CCCCCC1)c1ccccc1 (stereo unspecified),n,n,n,n,57
SMILES,CHRM1 agonist,TAAR1 ag,TAAR1 antagonist,M1 PAM,M1 antag
O=C1NC[C@H](CCCCN2C[C@H](Cc3ccc(O)cc3)N(CCc3ccc(O)cc3)C(=O)C2=O)N(Cc2ccccc2)C1=O,x,43,n,x,x
CN(Cc1ccc(C#CCCO)cc1)CC1CCCN(CCc2ccc(Cl)cc2)C1 (stereo unspecified),n,n,n,n,40
O=C(Nc1c(F)cc(F)cc1Br)c1cc(-c2ccc(O)cc2)on1,18,n,n,n,n
O=C(CCc1nc(-c2ccc(Cl)cc2)no1)NC1CCCCC1,n,n,n,n,n
CCOC(=O)c1sc2nc(OCc3cccnc3)cc(C)c2c1N,x,n,n,x,x
CCOC(=O)c1sc(=S)n(-c2ccccc2Cl)c1C,n,n,n,n,52
CC1CN(CCCCOc2cccc(Oc3ccccc3)c2)CC(C)O1 (stereo unspecified),n,n,n,n,29
Fc1ccc(NC(=S)Nc2ccc(F)c(Cl)c2)cc1Cl,n,x,x,n,24
Cc1ccc2nc(N(CCCN(C)C)C(=O)c3ccc(S(=O)(=O)N4CCCCCC4)cc3)sc2c1,n,50.0,n,n,n
